Test results as given in ChEMBL document CHEMBL1212872, “Dual inhibitors of inosine monophosphate dehydrogenase and histone deacetylase based on a cinnamic hydroxamic acid core structure” (Bioorg Med Chem, 2010).

Columns and labels:
[1] = target: Inosine-5'-monophosphate dehydrogenase 2 (Homo sapiens, UniProt P12268); experiment: Inhibition of human IMPDH2; conditions: read-out: Ki(app)
How it was run: (§1)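 Run in duplicate with IMPDH1 at 150 nM or IMPDH2 at 50 nM, across a range of inhibitor concentrations. Buffer: 50 mM Tris pH 8.0, 100 mM KCl, 1 mM DTT, with 100 µM IMP and 100 µM NAD, at 25 °C. NADH formation followed at 340 nm. IC50 from a variable-slope sigmoidal fit of steady-state velocities; apparent Ki from the Morrison equation.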

[2] = Inhibition of nuclear extract HDAC
How it was run: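 HDAC nuclear extract tested with a commercial HDAC activity/inhibitor screening kit per its protocol. Inhibitors were dissolved in DMSO or methanol. IC50 from a variable-slope sigmoidal fit of end-point fractional fluorescence. Autofluorescence corrected using a compound concentration curve run under background-well conditions.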

[3] = target: Inosine-5'-monophosphate dehydrogenase 1 (Homo sapiens, UniProt P20839); experiment: Inhibition of human IMPDH1; conditions: read-out: Ki(app); how it was run: as §1
K562 = experiment: Antiproliferative activity against human K562 cells after 72 hrs by MTS assay; type: functional, cell-based; conditions: K562, 72 h

Sequence of Inosine-5'-monophosphate dehydrogenase 1 (P20839 whole entry): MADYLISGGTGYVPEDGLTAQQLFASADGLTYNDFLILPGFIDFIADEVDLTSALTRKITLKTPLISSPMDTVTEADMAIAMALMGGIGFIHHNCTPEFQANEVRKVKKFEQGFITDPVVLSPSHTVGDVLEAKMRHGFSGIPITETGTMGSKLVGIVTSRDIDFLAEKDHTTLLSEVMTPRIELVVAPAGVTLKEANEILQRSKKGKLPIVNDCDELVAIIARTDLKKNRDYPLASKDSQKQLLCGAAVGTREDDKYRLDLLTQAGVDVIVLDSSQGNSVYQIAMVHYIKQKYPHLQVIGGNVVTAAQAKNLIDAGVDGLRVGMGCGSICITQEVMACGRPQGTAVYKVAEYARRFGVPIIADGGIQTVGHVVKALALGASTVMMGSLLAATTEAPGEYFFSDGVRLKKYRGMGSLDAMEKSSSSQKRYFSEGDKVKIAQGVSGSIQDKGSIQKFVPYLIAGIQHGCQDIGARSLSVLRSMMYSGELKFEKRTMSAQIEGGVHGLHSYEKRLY

SMILES | Ki [1] [nM] | IC50 [2] [nM] | Ki [3] [nM] | IC50 (K562) [nM]
COc1cc(NC(=O)C(=O)NCc2ccc(/C=C/C(=O)NO)cc2)ccc1-c1cnco1 | 1400 | 230 | 17000 | 5300
COc1cc(NC(=O)C(=O)Nc2ccc(/C=C/C(=O)NO)cc2)ccc1-c1cnco1 | 1800 | 17000 | 7100 | 72000
COc1cc(NC(=O)NCc2ccc(/C=C/C(=O)NO)cc2)ccc1-c1cnco1 | 1200 | 26 | 7800 | 3500
COc1cc(NC(=O)C(=O)NCc2cccc(/C=C/C(=O)NO)c2)ccc1-c1cnco1 | 1500 | 890 | 4400 | > 100000
COc1cc(NC(=O)Nc2cccc(/C=C/C(=O)NO)c2)ccc1C#N | 1200 | 3400 | 8200 | 38000
COc1cc(NC(=O)Nc2ccc(/C=C/C(=O)NO)cc2)ccc1C#N | 230 | 630 | 1200 | 4000
COc1cc(NC(=O)NCc2ccc(/C=C/C(=O)NO)cc2)ccc1C#N | 11000 | 36 | > 100000 | –
COc1cc(NC(=O)Nc2ccc(/C=C/C(=O)NO)cc2)ccc1-c1cnco1 | 250 | 550 | 300 | 4900
COc1cc(NC(=O)Nc2cccc(/C=C/C(=O)NO)c2)ccc1-c1cnco1 | 120 | 3000 | 580 | > 100000
COc1cc(NC(=O)C(=O)Nc2cccc(/C=C/C(=O)NO)c2)ccc1-c1cnco1 | 200 | 1800 | 460 | 28000
COc1cc(NC(=O)NCc2cccc(/C=C/C(=O)NO)c2)ccc1C#N | 2600 | 640 | 44000 | 28000
COc1cc(NC(=O)NCc2cccc(/C=C/C(=O)NO)c2)ccc1-c1cnco1 | 340 | 830 | 2300 | 18000
